Test results: ChEMBL document CHEMBL3232716, “Tailoring cytotoxicity of antimicrobial peptidomimetics with high activity against multidrug-resistant Escherichia coli” (J Med Chem, 2014); call rule not given here
Converted amounts (≈) assume the structure as drawn. Square brackets hold non-standard residues; d marks the D form. Peptide text beside a SMILES is read from it. hArg = N=C(N)NCCCC[C@H](N)C(=O)O; Nspe = C[C@H](NCC(=O)O)c1ccccc1

Experiments:
Acinetobacter baumannii = assay: Antibacterial activity against multidrug-resistant Acinetobacter baumannii clinical isolate E2-1228625 after 18 hrs by microdilution broth method; type: functional; settings: clinical isolate E2-1228625, 18 h
Staphylococcus aureus = assay: Antibacterial activity against methicillin-resistant Staphylococcus aureus ATCC 33591 after 18 hrs by microdilution broth method; type: functional; settings: ATCC 33591, 18 h
Summary of the method: (§1)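 CLSI broth microdilution. […] Incubated 35 °C in ambient air for 18 h. MIC taken as the lowest concentration with no visible growth versus the compound-free control. Reported as median and range of three independent biological replicates run on separate days.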

HeLa = assay: Cytotoxicity against human HeLa cells after 1 hr by MTS/PMS assay; type: cell-based
Summary of the method: (§2)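 Monolayers (passage 4–10) grown ~21–25 h to ~90% confluence. Seeding per well: HeLa 8000, HepG2 23 000, NIH 3T3 22 000, IEC-6 16 000, Caco-2 25 000. Cells washed with HBSS/10 mM Hepes pH 7.4 and exposed 1 h at 37 °C, 50 rpm, to compound 0–2000 μM in culture medium. MTS 240 μg/mL/PMS 2.4 μg/mL for 1.5–4 h, A492. Viability referenced to SDS and untreated controls; IC50 from one biological replicate in triplicate.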

Caco-2 = assay: Cytotoxicity against human Caco2 cells after 1 hr by MTS/PMS assay; type: cell-based; settings: Caco-2, 1 h; summary of the method: as §2
HepG2 = assay: Cytotoxicity against human HepG2 cells after 1 hr by MTS/PMS assay; type: cell-based; settings: HepG2, 1 h; summary of the method: as §2
[1] = Cytotoxicity against rat IEC-6 cells after 1 hr by MTS/PMS assay; type: cell-based; settings: IEC-6, 1 h; summary of the method: as §2
[2] = Cytotoxicity against mouse NIH/3T3 cells after 1 hr by MTS/PMS assay; type: cell-based; settings: NIH3T3, 1 h; summary of the method: as §2
HUVEC = assay: Cytotoxicity against HUVEC after 1 hr by MTS/PMS assay; type: cell-based; settings: Homo sapiens
Summary of the method: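 HUVEC seeded at 15 000 cells/well on collagen-coated wells (0.6 μg/cm2), passage 4–10, grown to ~90% confluence over 21–25 h. Cells exposed to compound (0–2000 μM) in F-12K medium for 1 h at 37 °C. MTS 240 μg/mL with PMS 9.6 μg/mL in HBSS for 1.5–4 h, then A492. Viability referenced to 0.2% SDS and untreated cells; IC50 reported.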

[3] = Hemolytic activity in human RBC after 1 hr; type: ADME, cell-based; settings: Erythrocyte
Summary of the method: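 Fresh human erythrocytes washed in PBS pH 7.4. A 0.5% v/v suspension was mixed 1:1 with 2-fold dilutions of compound (8–1024 μM) and incubated 1 h at 37 °C, then centrifuged. Supernatant hemoglobin read at OD414. Melittin 400 μg/mL set 100% lysis and PBS set 0%. Value is the concentration giving 50% lysis.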

[4] = Binding affinity to synthetic POPC/POPG liposomal membrane at 20 uM by circular dichroism analysis; type: physicochemical; settings: artificial membrane
Summary of the method: (§3)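 CD spectra recorded with 20 μM test compound and 2 mM liposomes in 10 mM Tris buffer, pH 7.5. Liposomes were roughly 100 nm: POPC/POPG 7:3 (bacterial model) or POPC/POPG/cholesterol 5:3:2 (mammalian model). Lipid concentration was standardized by enzymatic phospholipid colorimetric assay.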

[5] = Binding affinity to cholesterol containing synthetic POPC/POPG liposomal membrane at 20 uM by circular dichroism analysis; type: physicochemical; settings: artificial membrane; summary of the method: as §3
Escherichia coli [6] = assay: Antibacterial activity against Escherichia coli ATCC 25922 after 18 hrs by microdilution broth method; type: functional; settings: ATCC 25922, 18 h; summary of the method: as §1
Escherichia coli [7] = assay: Antibacterial activity against extended-spectrum beta-lactamase producing multidrug-resistant and colistin-susceptible Escherichia coli CTX-M-15 clinical isolate Aar 11 after 18 hrs by microdilution broth method; type: functional; settings: CTX-M-15, 18 h
Escherichia coli [8] = assay: Antibacterial activity against NDM-1 producing Escherichia coli clinical isolate 74859898 after 18 hrs by microdilution broth method; type: functional; settings: clinical isolate 74859898, 18 h
Enterococcus faecium = assay: Antibacterial activity against vancomycin-resistant Enterococcus faecium ATCC 700221 after 18 hrs by microdilution broth method; settings: ATCC 700221, 18 h

Compound | MIC (Acinetobacter baumannii) | MIC (Staphylococcus aureus) | IC50 (HeLa) | IC50 (Caco-2) | IC50 (HepG2) | IC50 [1] | IC50 [2] | IC50 (HUVEC) | IC50 [3] | Activity [4] | Activity [5] | MIC (Escherichia coli [6]) | MIC (Escherichia coli [7]) | MIC (Escherichia coli [8]) | MIC (Enterococcus faecium)
CC(=O)N[C@@H](CCCCN)C(=O)N(CCC(=O)N[C@@H](CCCCNC(=N)N)C(=O)N(CCC(=O)N[C@@H](CCCCN)C(=O)N(CCC(=O)N[C@@H](CCCCNC(=N)N)C(=O)N(CCC(=O)N[C@@H](CCCCN)C(=O)N(CCC(=O)N[C@@H](CCCCNC(=N)N)C(=O)N(CCC(=O)N[C@@H](CCCCN)C(=O)N(CCC(N)=O)Cc1ccccc1)Cc1ccccc1)Cc1ccccc1)Cc1ccccc1)Cc1ccccc1)Cc1ccccc1)Cc1ccccc1 | 4 µM (≈ 8.84 µg/mL) | 16 µM (≈ 35.4 µg/mL) | 77 µM | 353 µM | 116 µM | 266 µM | 172 µM | 458 µM | > 1020 µM | Not Active | Not Active | 1 µM (≈ 2.21 µg/mL) | 1 µM (≈ 2.21 µg/mL) | 1 µM (≈ 2.21 µg/mL) | 16 µM (≈ 35.4 µg/mL)
CC(=O)N[C@@H](CCCCNC(=N)N)C(=O)N(CC(=O)N[C@@H](CCCCN)C(=O)N(CC(=O)N[C@@H](CCCCNC(=N)N)C(=O)N(CC(=O)N[C@@H](CCCCN)C(=O)N(CC(=O)N[C@@H](CCCCNC(=N)N)C(=O)N(CC(N)=O)[C@@H](C)c1ccccc1)[C@@H](C)c1ccccc1)[C@@H](C)c1ccccc1)[C@@H](C)c1ccccc1)[C@@H](C)c1ccccc1 (Ac-[hArg][Nspe]K[Nspe][hArg][Nspe]K[Nspe][hArg][Nspe]-NH2) | 16 µM (≈ 26.1 µg/mL) | 32 µM (≈ 52.2 µg/mL) | 165 µM | 583 µM | 141 µM | 146 µM | 210 µM | 398 µM | – | Not Active | Not Active | 8 µM (≈ 13.1 µg/mL) | 8 µM (≈ 13.1 µg/mL) | 8 µM (≈ 13.1 µg/mL) | 8 µM (≈ 13.1 µg/mL)
CC(=O)N[C@@H](CCCCN)C(=O)N(CCC(=O)N[C@@H](CCCCNC(=N)N)C(=O)N(CCC(=O)N[C@@H](CCCCN)C(=O)N(CCC(=O)N[C@@H](CCCCNC(=N)N)C(=O)N(CCC(=O)N[C@@H](CCCCN)C(=O)N(CCC(=O)N[C@@H](CCCCNC(=N)N)C(=O)N(CCC(=O)N[C@@H](CCCCN)C(=O)N(CCC(N)=O)[C@@H](C)c1ccccc1)[C@@H](C)c1ccccc1)[C@@H](C)c1ccccc1)[C@@H](C)c1ccccc1)[C@@H](C)c1ccccc1)[C@@H](C)c1ccccc1)[C@@H](C)c1ccccc1 | 2 µM (≈ 4.62 µg/mL) | 8 µM (≈ 18.5 µg/mL) | 26 µM | 197 µM | 48 µM | 80 µM | 89 µM | 236 µM | – | Not Active | Not Active | 2 µM (≈ 4.62 µg/mL) | 2 µM (≈ 4.62 µg/mL) | 2 µM (≈ 4.62 µg/mL) | 4 µM (≈ 9.24 µg/mL)
CC(=O)N[C@@H](CCCCN)C(=O)N(CC(=O)N[C@@H](CCCCNC(=N)N)C(=O)N(CC(=O)N[C@@H](CCCCN)C(=O)N(CC(=O)N[C@@H](CCCCNC(=N)N)C(=O)N(CC(=O)N[C@@H](CCCCN)C(=O)N(CC(=O)N[C@@H](CCCCNC(=N)N)C(=O)N(CC(=O)N[C@@H](CCCCN)C(=O)N(CC(N)=O)[C@@H](C)c1ccccc1)[C@@H](C)c1ccccc1)[C@@H](C)c1ccccc1)[C@@H](C)c1ccccc1)[C@@H](C)c1ccccc1)[C@@H](C)c1ccccc1)[C@@H](C)c1ccccc1 (Ac-K[Nspe][hArg][Nspe]K[Nspe][hArg][Nspe]K[Nspe][hArg][Nspe]K[Nspe]-NH2) | 1 µM (≈ 2.21 µg/mL) | 16 µM (≈ 35.4 µg/mL) | 21 µM | 182 µM | 35 µM | 30 µM | 67 µM | 145 µM | – | Not Active | Not Active | 1 µM (≈ 2.21 µg/mL) | 2 µM (≈ 4.42 µg/mL) | 1 µM (≈ 2.21 µg/mL) | 4 µM (≈ 8.84 µg/mL)
